Our source for the IC50 values is ChEMBL document CHEMBL1933033, “Cytotoxic withanolide constituents of Physalis longifolia” (J Nat Prod, 2011).

In one test the test system is B16-F10. In words: Cytotoxicity against mouse B16F10 cells after 72 hrs by MTS assay. The format is functional, cell-based. The following applies: B16-F10, 72 h. The method in brief:
(§1)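 MTS viability assay on HNSCC (JMAR, MDA-1986), melanoma (B16F10, SKMEL-28) and normal fetal fibroblast (MRC-5) cells. Pure compounds tested at ten concentrations from 50 nM to 20 μM. IC50 values derived from the concentration series.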
A general note: Tetrazolium dyes change colour on reduction, which living cells bring about.

The nature of test [1]: Cytotoxicity against human MDA1986 cells after 72 hrs by MTS assay. The format is functional, cell-based. The following applies: MDA1986, 72 h. The method in brief:
as §1

Test [2] is described as follows: Cytotoxicity against human […] cells after 72 hrs by MTS assay. The format is cell-based. A digest of the protocol:
as §1

The subject of the next test is SK-MEL-28. In words: Cytotoxicity against human SK-MEL-28 cells after 72 hrs by MTS assay. Format: functional, cell-based. As to conditions: SK-MEL-28, 72 h. The method in brief: as §1
Test [3] is described as follows: Cytotoxicity against human JMAR cells after 72 hrs by MTS assay. Format: functional, cell-based. The method in brief: as §1

A word on the IC50: it is the concentration that inhibits the measured activity by half. For the compound `CC1=C(CO)C(=O)O[C@@H]([C@@H](C)[C@H]2CC[C@H]3[C@@H]4CC=C5C=CC(=O)[C@]5(C)[C@H]4CC[C@]23C)C1` [WITHALONGOLIDE F], the 50% inhibitory concentration (IC50) (in the test on B16-F10; in test [1]; in test [2]; in the test on SK-MEL-28; in test [3]) was over 10 µM throughout.

Turning to `CC1=C(CO)C(=O)O[C@@H]([C@@H](C)[C@H]2CC[C@H]3[C@@H]4C[C@@H]5O[C@@H]6CC(=O)[C@](C)([C@H]4CC[C@]23C)[C@@]5(O)[C@H]6O)C1`, the IC50 (in the test on B16-F10; in test [1]; in test [2]; in the test on SK-MEL-28; in test [3]) was over 10 µM each time.

For the compound `CC(=O)OCC1=C(C)C[C@H]([C@@H](C)[C@H]2CC[C@H]3[C@@H]4C[C@H]5O[C@]56[C@@H](OC(C)=O)C=CC(=O)[C@]6(COC(C)=O)[C@H]4CC[C@]23C)OC1=O`, the IC50 is 0.067 µM in the test with B16-F10; 0.91 µM in test [1]; 0.58 µM in test [2]; 0.54 µM with SK-MEL-28; 0.16 µM in test [3].

On to `CC1=C(C)C(=O)O[C@@H]([C@@H](C)[C@H]2CC[C@H]3[C@@H]4C[C@H]5O[C@]56[C@@H](O)C=CC(=O)[C@]6(CO)[C@H]4CC[C@]23C)C1` [WITHALONGOLIDE B], for which the IC50 with B16-F10 amounted to 0.2 µM; in test [1], 1.3 µM; in test [2], 0.4 µM; in the test with SK-MEL-28, 3.9 µM; in test [3], 0.17 µM.

Regarding `CC1=C(CO)C(=O)O[C@@H]([C@@H](C)[C@H]2CC[C@H]3[C@@H]4C[C@H]5O[C@]56[C@@H](O)[C@@H](OS(=O)(=O)O)CC(=O)[C@]6(CO)[C@H]4CC[C@]23C)C1` [WITHALONGOLIDE G], the IC50 in the test with B16-F10 worked out at 1.3 µM; in test [1], 2 µM; in test [2], 3.3 µM; in the test with SK-MEL-28 it was 4.8 µM; in test [3], 2.3 µM.

As to `CO[C@H]1CC(=O)[C@]2(C)[C@@H]3[C@@H](C[C@H]4O[C@]42[C@H]1O)[C@@H]1CC[C@H]([C@H](C)[C@H]2CC(C)=C(CO)C(=O)O2)[C@@]1(C)C[C@@H]3O` [WITHALONGOLIDE E], the IC50 was 5.6 µM with B16-F10; 8.3 µM in test [1]; 7.3 µM in test [2]; over 10 µM in the test with SK-MEL-28; over 10 µM in test [3].

As to `CC1=C(CO[C@@H]2O[C@H](CO)[C@@H](O)[C@H](O)[C@H]2O)C[C@H]([C@@H](C)[C@H]2CC[C@H]3[C@@H]4CC(=O)C5=C(CC[C@@H](O)C5)[C@H]4CC[C@]23C)OC1=O` [WITHALONGOLIDE N], the half-inhibitory concentration (IC50) (in the test on B16-F10; in test [1]; in test [2]; in the test with SK-MEL-28; in test [3]) was over 10 µM in each case.

For the compound `CC1=C(CO[C@@H]2O[C@H](CO)[C@@H](O)[C@H](O)[C@H]2O)C[C@H]([C@@H](C)[C@H]2CC[C@H]3[C@@H]4CC=C5C[C@@H](O)C[C@H](O)[C@]5(CO)[C@H]4CC[C@]23C)OC1=O` [WITHALONGOLIDE J], the IC50 (in the test on B16-F10; in test [1]; in test [2]; with SK-MEL-28; in test [3]) was over 10 µM throughout.

Take `CC1=C(CO)C(=O)O[C@@H]([C@@H](C)[C@H]2CC[C@H]3[C@@H]4C[C@H]5O[C@]56[C@@H](O)[C@@H](OS(=O)(=O)O)CC(=O)[C@]6(C)[C@H]4CC[C@]23C)C1`: the IC50 in the test with B16-F10 was found to be 0.18 µM; in test [1], 0.27 µM; in test [2] it was 1.4 µM; with SK-MEL-28, 5.1 µM; in test [3], 0.48 µM.

On to `CC1=C(CO)C(=O)O[C@@H]([C@@H](C)[C@H]2CC[C@H]3[C@@H]4C[C@H]5O[C@]56[C@@H](O)CCC(=O)[C@]6(C)[C@H]4CC[C@]23C)C1`, for which the IC50 (in the test on B16-F10; in test [1]; in test [2]; in the test on SK-MEL-28; in test [3]) was over 10 µM each time.

Regarding `CC1=C(CO)C(=O)O[C@@H]([C@@H](C)[C@H]2CC[C@H]3[C@@H]4CC=C5C[C@@H](O[C@@H]6O[C@H](CO)[C@@H](O)[C@H](O)[C@H]6O)CC(=O)[C@]5(CO)[C@H]4CC[C@]23C)C1` [WITHALONGOLIDE I], the concentration for half-maximal inhibition (IC50) (in the test on B16-F10; in test [1]; in test [2]; with SK-MEL-28; in test [3]) was over 10 µM throughout.

With `CC(=O)OC[C@]12C(=O)C=C[C@H](O)[C@]13O[C@@H]3C[C@H]1[C@@H]3CC[C@H]([C@H](C)[C@H]4CC(C)=C(C)C(=O)O4)[C@@]3(C)CC[C@@H]12`, the IC50 in the test with B16-F10 is 0.19 µM; in test [1], 0.49 µM; in test [2] it was 0.16 µM; in the test on SK-MEL-28, 0.64 µM; in test [3], 0.12 µM.

For the compound `CC(=O)OC[C@]12C(=O)C=C[C@H](OC(C)=O)[C@]13O[C@@H]3C[C@H]1[C@@H]3CC[C@H]([C@H](C)[C@H]4CC(C)=C(C)C(=O)O4)[C@@]3(C)CC[C@@H]12`, the IC50 in the test on B16-F10 stood at 0.13 µM; in test [1] it was 0.11 µM; in test [2], 0.51 µM; in the test with SK-MEL-28 it was 0.27 µM; in test [3], 0.24 µM.

With `CO[C@H]1CC(=O)[C@]2(CO)[C@H]3CC[C@]4(C)[C@@H]([C@H](C)[C@H]5CC(C)=C(CO)C(=O)O5)CC[C@H]4[C@@H]3C[C@H]3O[C@]32[C@H]1O` [WITHALONGOLIDE D], the IC50 in the test on B16-F10 was 3.2 µM; in test [1] it was over 10 µM; in test [2], 6.5 µM; in the test with SK-MEL-28 it was 9.3 µM; in test [3], 4.7 µM.

Regarding `CC1=C(CO)C(=O)O[C@@H]([C@@H](C)[C@H]2CC[C@H]3[C@@H]4C[C@H]5O[C@]56[C@@H](O)C=CC(=O)[C@]6(CO)[C@H]4CC[C@]23C)C1`, the IC50 in the test with B16-F10 was over 10 µM; in test [1], 3.3 µM; in test [2], over 10 µM; with SK-MEL-28, 5.1 µM; in test [3] it was 5.3 µM.

In the case of `CC1=C(CO)C(=O)O[C@@H]([C@@H](C)[C@H]2CC[C@H]3[C@@H]4C[C@H]5O[C@]56[C@@H](O)C=CC(=O)[C@]6(C)[C@H]4CC[C@]23C)C1` [WITHAFERIN A], the IC50 in the test with B16-F10 is 0.29 µM; in test [1] it was 0.8 µM; in test [2], 0.2 µM; in the test on SK-MEL-28 it was 4 µM; in test [3] it was 2 µM.

`CC1=C(CO[C@@H]2O[C@H](CO)[C@@H](O)[C@H](O)[C@H]2O)C[C@H]([C@@H](C)[C@H]2CC[C@H]3[C@@H]4C[C@H](O)c5cccc(O)c5[C@H]4CC[C@]23C)OC1=O` [WITHALONGOLIDESAPONIN]: the IC50 (with B16-F10; in test [1]; in test [2]; with SK-MEL-28; in test [3]) was over 10 µM throughout.
